Data taken from ChEMBL document CHEMBL1127600, “Mercaptoacyl amino acid inhibitors of atriopeptidase. 1. Structure-activity relationship studies of methionine and S-alkylcysteine derivatives” (J Med Chem, 1994).

What was measured:
[1] = target: T1, Angiotensin-converting enzyme (Oryctolagus cuniculus, UniProt P12822); assay: Tested in vitro for its inhibitory activity against angiotensin converting enzyme
T1 sequence (P12822 whole entry): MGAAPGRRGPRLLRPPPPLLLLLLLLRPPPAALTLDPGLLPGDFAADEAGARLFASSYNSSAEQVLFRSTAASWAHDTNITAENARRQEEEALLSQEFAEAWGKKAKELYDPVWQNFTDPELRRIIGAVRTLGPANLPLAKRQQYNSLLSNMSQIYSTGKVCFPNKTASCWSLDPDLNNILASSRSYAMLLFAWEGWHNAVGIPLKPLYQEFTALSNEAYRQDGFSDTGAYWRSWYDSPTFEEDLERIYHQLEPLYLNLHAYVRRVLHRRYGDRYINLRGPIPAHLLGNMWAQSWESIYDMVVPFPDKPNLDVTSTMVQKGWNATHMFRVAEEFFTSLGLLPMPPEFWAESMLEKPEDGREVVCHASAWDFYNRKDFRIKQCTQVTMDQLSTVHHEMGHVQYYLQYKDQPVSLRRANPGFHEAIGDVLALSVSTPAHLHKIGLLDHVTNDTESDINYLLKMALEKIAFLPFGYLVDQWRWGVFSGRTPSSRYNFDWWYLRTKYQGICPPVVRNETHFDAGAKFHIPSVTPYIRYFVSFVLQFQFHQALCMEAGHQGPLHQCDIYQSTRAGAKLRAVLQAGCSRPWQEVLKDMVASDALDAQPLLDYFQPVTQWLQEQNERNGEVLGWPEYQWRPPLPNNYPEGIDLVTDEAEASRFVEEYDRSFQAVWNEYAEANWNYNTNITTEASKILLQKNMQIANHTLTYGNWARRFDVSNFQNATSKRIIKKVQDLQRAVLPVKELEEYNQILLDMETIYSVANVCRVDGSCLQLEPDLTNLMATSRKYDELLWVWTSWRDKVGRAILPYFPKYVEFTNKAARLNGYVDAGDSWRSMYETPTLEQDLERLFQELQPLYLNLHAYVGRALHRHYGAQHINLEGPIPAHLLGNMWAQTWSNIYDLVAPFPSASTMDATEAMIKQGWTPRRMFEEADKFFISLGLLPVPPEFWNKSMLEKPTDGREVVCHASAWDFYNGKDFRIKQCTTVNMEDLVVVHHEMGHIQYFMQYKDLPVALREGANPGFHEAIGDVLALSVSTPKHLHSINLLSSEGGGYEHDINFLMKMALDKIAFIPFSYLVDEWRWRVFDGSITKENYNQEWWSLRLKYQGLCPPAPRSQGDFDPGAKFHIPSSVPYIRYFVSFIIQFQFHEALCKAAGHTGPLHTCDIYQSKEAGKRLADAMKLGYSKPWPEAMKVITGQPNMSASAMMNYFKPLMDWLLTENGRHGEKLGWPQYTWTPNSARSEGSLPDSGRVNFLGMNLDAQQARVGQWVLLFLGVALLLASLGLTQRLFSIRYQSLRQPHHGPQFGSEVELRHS

Neprilysin = target: T2, Neprilysin (Oryctolagus cuniculus, UniProt P08049); assay: In vitro inhibitory activity against neutral endopeptidase (NEP)
T2 sequence (P08049 whole entry): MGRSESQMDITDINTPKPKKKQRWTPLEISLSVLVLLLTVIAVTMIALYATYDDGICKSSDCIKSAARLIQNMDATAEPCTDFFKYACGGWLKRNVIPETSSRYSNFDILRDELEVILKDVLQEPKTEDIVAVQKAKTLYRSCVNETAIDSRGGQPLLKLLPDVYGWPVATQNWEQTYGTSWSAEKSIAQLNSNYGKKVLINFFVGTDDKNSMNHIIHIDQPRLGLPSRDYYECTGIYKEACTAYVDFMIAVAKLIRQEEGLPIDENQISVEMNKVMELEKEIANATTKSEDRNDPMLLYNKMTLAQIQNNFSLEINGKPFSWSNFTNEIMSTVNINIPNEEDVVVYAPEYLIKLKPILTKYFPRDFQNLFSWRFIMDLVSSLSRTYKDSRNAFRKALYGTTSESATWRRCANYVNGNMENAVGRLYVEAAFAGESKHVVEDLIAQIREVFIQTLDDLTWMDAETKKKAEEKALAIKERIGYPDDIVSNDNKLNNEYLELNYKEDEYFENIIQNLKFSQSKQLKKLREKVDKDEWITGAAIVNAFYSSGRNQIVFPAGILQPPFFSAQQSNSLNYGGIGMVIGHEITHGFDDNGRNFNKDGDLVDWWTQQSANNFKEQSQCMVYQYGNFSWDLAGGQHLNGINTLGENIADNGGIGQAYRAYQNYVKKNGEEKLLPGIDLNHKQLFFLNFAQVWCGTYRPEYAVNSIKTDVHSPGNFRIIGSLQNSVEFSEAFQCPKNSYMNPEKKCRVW
Procedure, shortened: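 Purified rabbit kidney NEP (EC 24.11) was the enzyme source, with [³H]Leu-enkephalin as the substrate.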

Rattus norvegicus [2] = assay: Tested for in vivo Antihypertensive activity in DOCA rat by giving peroral dose of 10 mg/kg; type: functional; settings: route oral
Procedure, shortened: (§1)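 Male Sprague-Dawley rats (100–150 g) had DOCA-Na hypertension induced and were used 17–21 days later if mean BP was >150 mmHg. Rats were not fasted. Mean BP was recorded after 90-min equilibration. Dosing was sc in TRIS buffer (2 mL/kg) or po in 0.4% aqueous methylcellulose (4 mL/kg). The maximum BP fall over 4 h versus vehicle controls was taken, averaged over four or more animals.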

Rattus norvegicus [3] = assay: In vivo potentiation of ANF induced hypotension in rat, following subcutaneous dose of 30 mg/kg; type: functional
Procedure, shortened: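 Conscious male SHR (270–300 g) had caudal artery and jugular vein cannulae placed under ether. After at least 90 min of stabilization, ANF 103-125 or 99-126 was given as an iv bolus at a submaximal dose. 60–90 min later, drug or vehicle (0.2% aqueous methylcellulose with 20% Tris-HCl) was given sc. ANF was repeated 15 min after dosing, and the response was compared with vehicle controls. Values are means of four or more animals.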

Rattus norvegicus [4] = assay: Tested for in vivo Antihypertensive activity in DOCA rat by giving peroral dose of 30 mg/kg; type: functional; settings: route oral; procedure, shortened: as §1
Rattus norvegicus [5] = assay: Tested for in vivo Antihypertensive activity in DOCA rat by giving subcutaneous dose of 30 mg/kg; type: functional; procedure, shortened: as §1

Row | Compound | IC50 [1] | IC50 (Neprilysin) | Delta blood pressure (Rattus norvegicus [2]) | Delta blood pressure (Rattus norvegicus [3]) | Delta blood pressure (Rattus norvegicus [4]) | Delta blood pressure (Rattus norvegicus [3]; 30 mg/kg) | Delta blood pressure (Rattus norvegicus [5])
1 | CSCC[C@@H](NC(=O)[C@@H](CS)Cc1ccccc1)C(=O)O | 35 nM | 6.5 nM | 31 mmHg | 23 mmHg |  |  | 
2 | O=C(N[C@H](CSCCc1ccccc1)C(=O)O)[C@H](CS)Cc1ccccc1 | > 1000 nM | 133 nM |  | 23 mmHg | 38 mmHg |  | 
3 | CSCC[C@@H](NC(=O)[C@@H](CS)CCc1ccccc1)C(=O)O | 150 nM | 60 nM | 18 mmHg |  |  |  | 
4 | CCCC(CS)C(=O)N[C@H](CSCC)C(=O)O (stereo partly drawn) | 1000 nM | > 300 nM |  |  |  |  | 
5 | CSC[C@@H](NC(=O)[C@@H](CS)Cc1ccccc1)C(=O)O | 77 nM | 1.5 nM |  | 30 mmHg | 0 mmHg |  | 
6 | O=C(N[C@H](CSCc1ccccc1)C(=O)O)C(CS)Cc1ccccc1 (single isomer, unassigned) | 1250 nM | 14 nM |  |  | 18 mmHg | 19 mmHg | 
7 | CSCC[C@@H](NC(=O)[C@H](CS)Cc1ccccc1)C(=O)O | > 1000 nM | 3.5 nM | 30 mmHg | 50 mmHg |  |  | 
8 | CSCC[C@@H](NC(=O)[C@@H](CSC(C)=O)Cc1ccccc1)C(=O)O |  |  |  |  |  |  | 48 mmHg
9 | CSCC[C@@H](NC(=O)[C@@H](CS)Cc1ccccc1)C(N)=O | > 1000 nM | 76 nM |  | 26 mmHg |  |  | 
10 | Cc1ccc(CSC[C@@H](NC(=O)[C@H](CS)Cc2ccc3ccccc3c2)C(=O)O)cc1 |  |  |  | 0 mmHg |  |  | 
11 | CSCC[C@@H](NC(=O)[C@@H](CSC(=O)c1ccccc1)Cc1ccccc1)C(N)=O |  |  |  |  |  |  | 0 mmHg
12 | CSCC[C@@H](NC(=O)C(CSC(C)=O)Cc1ccccc1)C(=O)N1CCOCC1 (stereo partly drawn) |  | > 300 nM | 20 mmHg | 24 mmHg |  |  | 
13 | O=C(N[C@@H](CSCc1ccccc1)C(=O)O)[C@@H](CS)Cc1ccccc1 | 115 nM | 19 nM |  | 11 mmHg |  |  | 
14 | O=C(N[C@H](CSCc1ccccc1)C(=O)O)[C@@H](CS)Cc1ccc(Cl)cc1 | 44 nM | 3 nM |  | 19 mmHg | 20 mmHg |  | 
15 | CSCC[C@@H](NC(=O)C1(CS)CCCC1)C(=O)O | 700 nM | 3.5 nM |  |  |  |  | 24 mmHg
16 | CCSC[C@@H](NC(=O)C(CS)Cc1ccccc1)C(=O)O (stereo partly drawn) | 45 nM | 6.5 nM |  | 25 mmHg |  |  | 
17 | CSCC[C@@H](NC(=O)C(CSC(C)=O)Cc1ccccc1)C(=O)NCCO (stereo partly drawn) |  |  | 24 mmHg | 25 mmHg |  |  | 
18 | Cc1ccc(CSC[C@@H](NC(=O)[C@H](CS)Cc2ccc(-c3ccccc3)cc2)C(=O)O)cc1 | > 1000 nM | 290 nM |  | 0 mmHg |  |  | 
19 | Cc1ccc(CSC[C@@H](NC(=O)[C@H](CS)Cc2cccc3ccccc23)C(=O)O)cc1 | 90 nM | 39 nM |  | 0 mmHg |  |  | 
20 | CCCC(CS)C(=O)N[C@H](CCSC)C(=O)O (stereo partly drawn) | > 1000 nM | 2.5 nM |  |  |  |  | 

Row | Compound | IC50 [1] | IC50 (Neprilysin) | Delta blood pressure (Rattus norvegicus [2]) | Delta blood pressure (Rattus norvegicus [3]) | Delta blood pressure (Rattus norvegicus [4]) | Delta blood pressure (Rattus norvegicus [3]; 30 mg/kg) | Delta blood pressure (Rattus norvegicus [5])
21 | CSCC[C@@H](NC(=O)[C@H](CSC(C)=O)Cc1ccccc1)C(N)=O |  |  |  | 27 mmHg |  |  | 
22 | CCSCC[C@@H](NC(=O)[C@H](CS)Cc1ccccc1)C(=O)O | > 1000 nM | 31 nM |  | 30 mmHg | 0 mmHg |  | 
23 | CCOC(=O)[C@@H](CCSC)NC(=O)C1(CSC(C)=O)CCCC1 |  |  | 27 mmHg |  |  |  | 
24 | COC(=O)[C@@H](CCSC)NC(=O)[C@H](CSC(C)=O)Cc1ccccc1 |  |  | 14 mmHg | 45 mmHg |  |  | 
25 | COc1ccc(CSC[C@@H](NC(=O)[C@@H](CS)Cc2ccccc2)C(=O)O)cc1 | 95 nM | 2 nM |  |  | 28 mmHg |  | 
26 | CCOC(=O)CNC(=O)[C@@H](CCSC)NC(=O)C(CSC(C)=O)Cc1ccccc1 (stereo partly drawn) |  | > 300 nM | 0 mmHg |  |  |  | 
27 | CC(C)(C)SC[C@@H](NC(=O)[C@@H](CS)Cc1ccccc1)C(=O)O | 170 nM | 49 nM |  | 25 mmHg | 17 mmHg |  | 
28 | CSCC[C@@H](NC(=O)C(CSC(C)=O)Cc1ccccc1)C(=O)N1CCCC1 (stereo partly drawn) |  |  | 24 mmHg | 29 mmHg |  |  | 
29 | Cc1ccc(CSC[C@@H](NC(=O)[C@@H](CS)Cc2ccc3ccccc3c2)C(=O)O)cc1 | 460 nM | > 300 nM |  | 0 mmHg |  |  | 
30 | O=C(N[C@H](CSC(c1ccccc1)(c1ccccc1)c1ccccc1)C(=O)O)C(CS)Cc1ccccc1 (stereo partly drawn) | > 1000 nM | 274 nM |  | 0 mmHg |  |  | 
31 | O=C(N[C@H](CSCCc1ccccc1)C(=O)O)[C@@H](CS)Cc1ccccc1 | 80 nM | 110 nM |  | 37 mmHg | 0 mmHg |  | 
32 | CC(C)(C)SC[C@@H](NC(=O)[C@H](CS)Cc1ccccc1)C(=O)O | 640 nM | 231 nM |  | 0 mmHg |  |  | 
33 | Cc1ccc(CSC[C@@H](NC(=O)[C@@H](CS)Cc2ccccc2)C(N)=O)cc1 |  | > 300 nM |  | 0 mmHg |  |  | 
34 | CC(=O)SC[C@@H](Cc1ccccc1)C(=O)N[C@H](CSCc1ccc(C)cc1)C(N)=O |  |  | 29 mmHg | 12 mmHg |  |  | 
35 | CSCC[C@@H](NC(=O)[C@H](CS)Cc1ccccc1)C(N)=O | > 1000 nM | 94 nM |  |  |  |  | 
36 | Cc1ccc(CSC[C@@H](NC(=O)[C@@H](CS)Cc2ccc(-c3ccccc3)cc2)C(=O)O)cc1 | 180 nM | 180 nM |  | 0 mmHg | 19 mmHg |  | 
37 | O=C(N[C@H](CSCc1ccccc1)C(=O)O)[C@H](CS)Cc1ccc(Cl)cc1 | > 1000 nM | 147 nM |  | 0 mmHg |  |  | 
38 | Cc1ccc(CSC[C@@H](NC(=O)[C@H](CS)Cc2ccccc2)C(=O)O)cc1C | > 1000 nM | 541 nM |  | 0 mmHg |  |  | 
39 | CCSCC[C@@H](NC(=O)[C@@H](CS)Cc1ccccc1)C(=O)O | 215 nM | 5 nM |  | 20 mmHg |  |  | 
